# How the values were obtained:
# [1] = melting temperature; fluorescence melt of hairpins on a sequencing array, two-state fit, raised by 9.35 °C to match UV melts; settings: sodium 0.088 M
# Outline: (§1)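 Melting temperature and folding enthalpy were derived from bootstrapped two-state fits. The fitted temperatures were raised by 9.35 °C to agree with UV melts, and four replicates were combined by inverse variance. The underlying data were Cy3 fluorescence images of library hairpins, with annealed Cy3 and quencher oligos, on a sequenced MiSeq flow cell in 50 mM Na-HEPES pH 8.0, 25 mM NaCl, taken in 2.5 °C steps up to 60 °C, normalised to pre-quench Cy3 and to control constructs.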
# [2] = folding enthalpy; higher = less favourable; fluorescence melt of hairpins on a sequencing array, two-state fit; settings: sodium 0.088 M
# Outline: as §1
Sequence,Tm [1],folding enthalpy [2]
GCAGAACCGAAAGGTTGC (((..(((....)))))),44.5 °C,-17.1 kcal/mol
GCAGAAGCGAAAGCTTGC (((..(((....)))))),47.2 °C,-16.2 kcal/mol
GCAGAAGGAAACTCCTGC ((((.((....)).)))),40.1 °C,-20.9 kcal/mol
GCAGACGAAAGTCGATGC ((((((....)))..))),45.4 °C,-17.6 kcal/mol
GCAGACGGAAACGTCTAC (.(((((....))))).),42.7 °C,-14.1 kcal/mol
GCAGAGCCGAAAGGCTGC (((..(((....)))))),52.9 °C,-13.8 kcal/mol
GCAGAGCGAAAGCAATGC (((..((....))..))),53.9 °C,-21 kcal/mol
GCAGAGCGAAAGCACAGC ((.(.((....)).).)),42.9 °C,-15.6 kcal/mol
GCAGAGCGAAAGCGCGGC ((.(.((....)).).)),60.1 °C,-20.9 kcal/mol
GCAGAGCGAAAGCTTAGC ((..(((....)))..)),41.7 °C,-17.5 kcal/mol
GCAGAGCGAAAGCTTTGC (((.(((....))).))),56.1 °C,-53.2 kcal/mol
GCAGAGGCGAAAGCCTGC (((..(((....)))))),56.7 °C,-14.5 kcal/mol
GCAGAGGGAAACCCCTGC ((((.((....)).)))),49 °C,-33.7 kcal/mol
GCAGATGCGAAAGCATGC (((..(((....)))))),47.9 °C,-13.6 kcal/mol
GCAGATGGAAACGTTTGC (((.(.(....).).))),28.9 °C,-12.6 kcal/mol
GCAGCACGAAAGTGTTGC (((.(((....))).))),60.6 °C,-37.2 kcal/mol
GCAGCAGCGAAAGCTTGC (((..(((....)))))),43.5 °C,-13.6 kcal/mol
GCAGCAGGAAACTACTGC ((((.((....)).)))),45.5 °C,-30.5 kcal/mol
GCAGCCCCGAAAGGGTGC (((..(((....)))))),53.4 °C,-16.5 kcal/mol
GCAGCCCGAAAGGGTGC (((.(((....)))))),64.4 °C,-20.6 kcal/mol
GCAGCCGAAAGGCCGTGC ((((((....)))..))),41.9 °C,-13.3 kcal/mol
GCAGCCGCGAAAGCGTGC (((..(((....)))))),48.4 °C,-8.84 kcal/mol
GCAGCCGGAAACGGTTGC (((.(((....))).))),64.8 °C,-50.1 kcal/mol

Sequence,Tm [1],folding enthalpy [2]
GCAGCGACGAAAGTCTGC (((..(((....)))))),48.3 °C,-16.1 kcal/mol
GCAGCGCGAAAGCATTGC (((..((....))..))),40.9 °C,-14 kcal/mol
GCAGCGCGAAAGCCATGC (((..((....))..))),45.1 °C,-14.9 kcal/mol
GCAGCGCGAAAGCCCAGC ((.(.((....)).).)),28.1 °C,-10.9 kcal/mol
GCAGCGCGAAAGCCCTGC ((((.((....)).)))),60.1 °C,-25.9 kcal/mol
GCAGCGCGAAAGCGCCGC ((.((((....)))).)),67.4 °C,-15.5 kcal/mol
GCAGCGCGAAAGCGGCGC ((..(((....)))..)),67.5 °C,-21.6 kcal/mol
GCAGCGCGAAAGCGGGGC ((..(((....)))..)),67.2 °C,-28 kcal/mol
GCAGCGCGAAAGCGTGGC ((..(((....)))..)),64.2 °C,-23.1 kcal/mol
GCAGCTCCGAAAGGATGC (((..(((....)))))),41.5 °C,-16.2 kcal/mol
GCAGCTGCGAAAGCATGC (((..(((....)))))),45.1 °C,-11.6 kcal/mol
GCAGCTGGAAACAGCTAC (.(((((....))))).),42.1 °C,-14 kcal/mol
GCAGCTTCGAAAGAATGC (((..(((....)))))),29.1 °C,-12.8 kcal/mol
GCAGGACGAAAGTCTGC (((.(((....)))))),58.4 °C,-31.7 kcal/mol
GCAGGAGAAATCCTGC ((((((....)))))),61.1 °C,-36.1 kcal/mol
GCAGGCGAAAGCCCCTGC ((((((....)))..))),40.6 °C,-15.9 kcal/mol
GCAGGCGAAAGCCGTTGC ((((((....)))..))),53.7 °C,-12.6 kcal/mol
GCAGGCGAAAGCCTCTGC ((((((....)))..))),46.7 °C,-12 kcal/mol
GCAGGCGAAAGCCTGTGC ((((((....)))..))),68.2 °C,-14.2 kcal/mol
GCAGGGAAACCTGC (((((....))))),62.7 °C,-28.1 kcal/mol
GCAGGGCCGAAAGGCTGC (((..(((....)))))),55.3 °C,-14.3 kcal/mol
GCAGGGCGAAAGCACGGC ((.(.((....)).).)),65 °C,-33.9 kcal/mol
GCAGGGCGAAAGCCAAGC ((..(((....)))..)),53.4 °C,-17.2 kcal/mol

Sequence,Tm [1],folding enthalpy [2]
GCAGGGCGAAAGCCTGC (((.(((....)))))),68 °C,-20.3 kcal/mol
GCAGGGCGAAAGCGCAGC ((.(.((....)).).)),54.8 °C,-11.9 kcal/mol
GCAGGGGCGAAAGCCTGC (((..(((....)))))),53.7 °C,-17.6 kcal/mol
GCAGGTCCGAAAGGATGC (((..(((....)))))),37.7 °C,-16.6 kcal/mol
GCAGGTCGAAAGACTTGC (((.(((....))).))),56.7 °C,-41.2 kcal/mol
GCAGGTGGAAACATCTGC ((((.((....)).)))),52.9 °C,-37.8 kcal/mol
GCAGGTGGAAACGCTTGC (((.(.(....).).))),46.6 °C,-23 kcal/mol
GCAGTACGAAAGTATTGC (((.(((....))).))),52.8 °C,-45.2 kcal/mol
GCAGTAGGAAACTACTGC (((((((....))))))),64.6 °C,-54 kcal/mol
GCAGTCCGAAAGGAATGC (((.(((....))).))),62.1 °C,-38.1 kcal/mol
GCAGTCCGAAAGGAGTGC (((.(((....))).))),65.8 °C,-47.7 kcal/mol
GCAGTCCGAAAGGATTGC (((.(((....))).))),60.2 °C,-46.3 kcal/mol
GCAGTCGAAAGACACTGC ((((((....)))..))),43.5 °C,-18 kcal/mol
GCAGTCGAAAGACCTTGC ((((((....)))..))),33.8 °C,-13.3 kcal/mol
GCAGTCGAAAGACTTTGC ((((((....)))..))),35.7 °C,-17.7 kcal/mol
GCAGTCGGAAACGACCGC ((.((((....)))).)),52 °C,-27.3 kcal/mol
GCAGTCGGAAACGATTGC (((.(((....))).))),54.4 °C,-43.6 kcal/mol
GCAGTCTCGAAAGAGTGC (((..(((....)))))),45.8 °C,-25.4 kcal/mol
GCAGTGCGAAAGCATCGC ((..(((....)))..)),55.2 °C,-14.9 kcal/mol
GCAGTGCGAAAGCCCTGC ((((.((....)).)))),61.8 °C,-32.8 kcal/mol
GCAGTGCGAAAGCGATGC (((..((....))..))),62.4 °C,-30.6 kcal/mol
GCAGTGCGAAAGCTCCGC ((.(.((....)).).)),47.9 °C,-11.9 kcal/mol
GCAGTGGAAACACTGC ((((((....)))))),68.5 °C,-32.9 kcal/mol

Sequence,Tm [1],folding enthalpy [2]
GCAGTGGCGAAAGCCTGC (((..(((....)))))),58.3 °C,-19.3 kcal/mol
GCAGTGGGAAACTACTGC (((((.(....).))))),54.2 °C,-37.9 kcal/mol
GCAGTTGAAAAACTGC ((((((....)))))),58.9 °C,-37.8 kcal/mol
GCAGTTGGAAACAACTAC (.(((((....))))).),37.5 °C,-17.1 kcal/mol
GCATAAGGAAACTTATGC (((((((....))))))),54.7 °C,-39.1 kcal/mol
GCATACCGAAAGGTCTGC (((.(((....))).))),51.4 °C,-33.5 kcal/mol
GCATACGAAAGTATGTGC ((((((....)))..))),52.2 °C,-23 kcal/mol
GCATACGCGAAAGCGTGC (((..(((....)))))),48.7 °C,-10.8 kcal/mol
GCATACGGAAACATATGC (((((.(....).))))),37 °C,-24.4 kcal/mol
GCATACGGAAACGCATGC ((((.((....)).)))),48.5 °C,-34.5 kcal/mol
GCATACGGAAACGTACGC ((.((((....)))).)),44.2 °C,-31.4 kcal/mol
GCATACGGAAACGTATAC (.(((((....))))).),34.9 °C,-16.9 kcal/mol
GCATACGGAAACGTGTGC (((.(((....))).))),55 °C,-50.6 kcal/mol
GCATAGCGAAAGCCTTGC (((..((....))..))),36.9 °C,-13.9 kcal/mol
GCATAGCGAAAGCGCTGC (((..((....))..))),51.3 °C,-16.5 kcal/mol
GCATAGCGAAAGCTAGGC ((.((((....)))).)),67 °C,-27.1 kcal/mol
GCATAGCGAAAGCTCAGC ((..(((....)))..)),30.6 °C,-14.3 kcal/mol
GCATAGCGAAAGCTCCGC ((..(((....)))..)),32.6 °C,-8.77 kcal/mol
GCATAGCGAAAGCTTAGC ((..(((....)))..)),41.6 °C,-16.2 kcal/mol
GCATAGCGAAAGCTTGC (((.(((....)))))),54.3 °C,-22.5 kcal/mol
GCATAGCGAAAGCTTGGC ((..(((....)))..)),41.9 °C,-18.6 kcal/mol
GCATAGGGAAACCCATGC ((((.((....)).)))),45.5 °C,-29.9 kcal/mol
